# pEC50, pIC50: −log10 of the molar value. Activity calls are given as the source filed them. The rule behind the calls is not given here.
# Experiments:
# [1] = target: Metabotropic glutamate receptor 4 (Homo sapiens, UniProt Q14833); test: Positive allosteric modulation of human mGlu4 receptor expressed in CHO cells co-expressing Gqi5 assessed as increase in glutamate-induced calcium mobilization preincubated for 142 secs followed by EC20 glutamate addition and subsequent EC80 glutamate addition after 147 secs by Fluo-4-AM dye based fluorescence assay; format: functional, cell-based
# Method in brief: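 CHO cells expressing human mGlu4 and Gqi5, plated at 30,000 cells/well and grown overnight at 37 °C, 5% CO2. Cells were loaded with 1 μM Fluo-4 AM for 45 min at 37 °C in HBSS/20 mM HEPES/2.5 mM probenecid. Compounds were run as 10-point, 1:3 dilution series. After 142 s, EC20 glutamate was added; 147 s later, EC80 glutamate. Fluorescence was normalized to the maximal glutamate response. EC50 and %Glu Max were fitted by four-parameter logistic, with maximum normalized to PHCCC.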
# [2] = Intrinsic clearance in human liver microsomes at 1 uM preincubated for 5 mins followed by NADPH addition measured up to 45 mins by LC-MS/MS analysis; format: ADME, Microsome; settings: read-out: CLH
# Method in brief: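 Intrinsic and predicted hepatic clearance derived from liver microsome incubations.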
# [3] = Fraction unbound in human plasma after 4 hrs by equilibrium dialysis method; format: ADME, cell-free
# [4] = Fraction unbound in rat plasma after 4 hrs by equilibrium dialysis method; format: ADME, cell-free
# Cytochrome P450 1A2 = target: T1, Cytochrome P450 1A2 (Homo sapiens, UniProt P05177); test: Inhibition of CYP1A2 in human liver microsomes using phenacetin as substrate preincubated for 15 mins followed by substrate addition and measured after 8 mins by LC-MS/MS analysis; format: ADME
# T1 sequence (P05177 whole entry): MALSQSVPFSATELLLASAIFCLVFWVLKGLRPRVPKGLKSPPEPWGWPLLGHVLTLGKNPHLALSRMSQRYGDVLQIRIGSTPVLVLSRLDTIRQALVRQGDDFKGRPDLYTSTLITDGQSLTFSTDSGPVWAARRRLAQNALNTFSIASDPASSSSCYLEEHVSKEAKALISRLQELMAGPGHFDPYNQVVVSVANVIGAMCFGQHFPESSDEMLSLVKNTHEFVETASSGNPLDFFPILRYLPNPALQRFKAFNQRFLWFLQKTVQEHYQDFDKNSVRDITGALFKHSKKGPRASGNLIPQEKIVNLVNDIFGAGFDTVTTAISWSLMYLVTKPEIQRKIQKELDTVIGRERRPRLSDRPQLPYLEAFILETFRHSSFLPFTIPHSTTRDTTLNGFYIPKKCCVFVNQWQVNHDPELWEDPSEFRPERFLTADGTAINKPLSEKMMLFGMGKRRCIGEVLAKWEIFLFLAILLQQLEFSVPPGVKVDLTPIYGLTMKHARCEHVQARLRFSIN
# Method in brief: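 IC50 for CYP1A2 inhibition determined in human liver microsomes using specific probe substrate-metabolite pairs.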
# [5] = Half life in rat administered as iv cassette dose; format: ADME, organism-based; settings: in vivo
# Method in brief: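 IV cassette in male Sprague-Dawley rats (~300 g, n = 1 per experiment), cannulated in carotid artery and jugular vein and acclimated about one week. Plasma clearance, Vss, t1/2 and MRT were derived.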
# [6] = Brain to plasma partition coefficient, Kp of the compound in rat administered as iv cassette dose; format: ADME, organism-based; settings: brain and plasma, read-out: Kp
# Method in brief: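 Cassette dosing in male Sprague-Dawley rats (~300 g, n = 1 per experiment), with carotid artery and jugular vein catheters. Animals acclimated about one week with food and water ad libitum. Plasma (ng/mL) and brain (ng/g) levels were measured and Kp calculated.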
# [7] = Plasma concentration in Sprague-Dawley rat model of haloperidol-induced catalepsy at 10 mg/kg, po; format: ADME, organism-based; settings: in vivo
# Method in brief: (§1)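 Male Sprague-Dawley rats given haloperidol 0.75 mg/kg i.p., then returned to cages for 60 min. Compound 10 mg/kg was dosed orally 30 min before catalepsy testing. Plasma, brain and CSF were then assayed, and free levels reported.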
# [8] = Drug uptake in brain of Sprague-Dawley rat model of haloperidol-induced catalepsy at 10 mg/kg, po; format: ADME, organism-based; settings: in vivo, read-out: Drug uptake; method in brief: as §1
# [9] = Drug uptake in cerebrospinal fluid of Sprague-Dawley rat model of haloperidol-induced catalepsy at 10 mg/kg, po; format: ADME, organism-based; settings: in vivo, read-out: Drug uptake; method in brief: as §1
# Cytochrome P450 2C9 = Cytochrome P450 2C9 (Homo sapiens, UniProt P11712); test: Inhibition of CYP2C9 in human liver microsomes using diclofenac as substrate preincubated for 15 mins followed by substrate addition and measured after 8 mins by LC-MS/MS analysis; format: ADME
# Cytochrome P450 2D6 = Cytochrome P450 2D6 (Homo sapiens, UniProt P10635); test: Inhibition of CYP2D6 in human liver microsomes using dextromethorphan as substrate preincubated for 15 mins followed by substrate addition and measured after 8 mins by LC-MS/MS analysis; format: ADME
# P-gp [10] = test: Permeability from apical to basolateral side in MDCK cells harboring P-gp; format: ADME, cell-based, Canis lupus familiaris; settings: dog, MDCK-MDR1; read-out: permeability
# P-gp [11] = test: Permeability from basolateral to apical side in MDCK cells harboring P-gp; format: ADME, cell-based, Canis lupus familiaris; settings: dog, MDCK-MDR1; read-out: permeability
# [12] = Brain to plasma partition coefficient, Kp of the compound in Sprague-Dawley rat model of haloperidol-induced catalepsy at 10 mg/kg, po; format: ADME, organism-based; settings: brain and plasma; method in brief: as §1
# [13] = target: Metabotropic glutamate receptor 1 (Homo sapiens) (UniProt Q13255); test: Allosteric modulation of human mGlu1 receptor assessed as change in glutamate-induced calcium mobilization at 10 uM preincubated for 2.5 mins followed by glutamate addition by Fluo-4-AM dye based fluorescence assay; format: functional
# Method in brief: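 Human mGlu1 and rat mGlu5 tested by calcium mobilization with a double addition. 10 μM compound was added, then 2.5 min later a full glutamate concentration range. A left shift of more than 2-fold was scored as potentiation. A right shift of more than 2-fold, or a depression of the maximum response by at least 75%, was scored as antagonism.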
# Metabotropic glutamate receptor 1 (Homo sapiens), sequence (Q13255 19-1194 limits assumed): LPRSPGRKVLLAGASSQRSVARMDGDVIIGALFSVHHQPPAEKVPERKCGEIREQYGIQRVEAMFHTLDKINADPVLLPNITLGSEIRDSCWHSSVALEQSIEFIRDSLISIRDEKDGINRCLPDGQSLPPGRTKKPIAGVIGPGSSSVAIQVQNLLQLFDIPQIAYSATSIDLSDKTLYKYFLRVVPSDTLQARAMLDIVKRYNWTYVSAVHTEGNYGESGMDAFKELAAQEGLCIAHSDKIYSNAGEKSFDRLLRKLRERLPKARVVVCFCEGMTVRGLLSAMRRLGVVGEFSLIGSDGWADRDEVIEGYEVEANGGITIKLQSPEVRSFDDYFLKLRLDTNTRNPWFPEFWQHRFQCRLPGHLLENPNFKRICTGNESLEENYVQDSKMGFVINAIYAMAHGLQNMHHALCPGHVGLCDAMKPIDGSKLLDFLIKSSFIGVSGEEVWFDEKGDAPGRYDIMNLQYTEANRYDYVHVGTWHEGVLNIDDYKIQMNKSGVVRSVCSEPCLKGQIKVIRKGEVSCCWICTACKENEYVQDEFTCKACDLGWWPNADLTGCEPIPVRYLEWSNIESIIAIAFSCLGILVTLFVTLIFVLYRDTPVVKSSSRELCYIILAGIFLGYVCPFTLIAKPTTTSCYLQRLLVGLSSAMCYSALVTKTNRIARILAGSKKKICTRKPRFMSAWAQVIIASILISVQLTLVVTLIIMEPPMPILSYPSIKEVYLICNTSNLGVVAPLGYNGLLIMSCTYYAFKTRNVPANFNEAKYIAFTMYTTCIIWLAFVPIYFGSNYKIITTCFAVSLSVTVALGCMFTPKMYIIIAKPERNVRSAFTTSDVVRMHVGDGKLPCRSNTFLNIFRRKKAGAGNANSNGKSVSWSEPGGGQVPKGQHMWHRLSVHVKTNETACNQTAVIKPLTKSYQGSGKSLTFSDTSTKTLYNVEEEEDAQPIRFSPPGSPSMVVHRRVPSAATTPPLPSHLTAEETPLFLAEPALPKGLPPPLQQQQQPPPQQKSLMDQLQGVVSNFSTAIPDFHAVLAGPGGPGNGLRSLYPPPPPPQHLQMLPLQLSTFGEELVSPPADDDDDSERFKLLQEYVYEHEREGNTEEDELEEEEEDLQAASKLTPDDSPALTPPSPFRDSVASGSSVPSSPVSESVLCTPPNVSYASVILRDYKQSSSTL
# Metabotropic glutamate receptor 4, sequence (Q14833 whole entry): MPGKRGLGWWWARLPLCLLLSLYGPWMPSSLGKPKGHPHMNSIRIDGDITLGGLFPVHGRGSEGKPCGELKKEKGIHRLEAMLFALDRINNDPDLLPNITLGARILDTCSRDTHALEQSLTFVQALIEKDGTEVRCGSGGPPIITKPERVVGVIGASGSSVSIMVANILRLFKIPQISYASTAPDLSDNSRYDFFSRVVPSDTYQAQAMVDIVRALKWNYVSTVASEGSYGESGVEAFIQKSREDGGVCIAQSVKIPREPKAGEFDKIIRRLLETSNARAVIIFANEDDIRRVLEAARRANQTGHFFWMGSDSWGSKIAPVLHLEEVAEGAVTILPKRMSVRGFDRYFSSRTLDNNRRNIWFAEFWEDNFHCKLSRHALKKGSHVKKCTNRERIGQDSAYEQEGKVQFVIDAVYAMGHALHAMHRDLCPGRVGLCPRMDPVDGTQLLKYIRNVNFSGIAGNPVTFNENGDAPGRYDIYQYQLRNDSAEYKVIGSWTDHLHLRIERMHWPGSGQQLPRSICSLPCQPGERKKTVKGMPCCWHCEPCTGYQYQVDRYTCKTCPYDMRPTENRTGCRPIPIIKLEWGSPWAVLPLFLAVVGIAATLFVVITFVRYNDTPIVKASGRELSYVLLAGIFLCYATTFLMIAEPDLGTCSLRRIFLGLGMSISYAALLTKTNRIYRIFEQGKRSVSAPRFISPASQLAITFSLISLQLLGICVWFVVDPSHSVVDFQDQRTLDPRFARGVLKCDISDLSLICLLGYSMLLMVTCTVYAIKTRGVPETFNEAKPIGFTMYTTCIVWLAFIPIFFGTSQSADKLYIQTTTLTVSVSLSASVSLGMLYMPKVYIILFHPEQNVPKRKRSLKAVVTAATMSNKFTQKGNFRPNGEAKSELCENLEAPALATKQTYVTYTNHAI
# Cytochrome P450 2D6, sequence (P10635 whole entry): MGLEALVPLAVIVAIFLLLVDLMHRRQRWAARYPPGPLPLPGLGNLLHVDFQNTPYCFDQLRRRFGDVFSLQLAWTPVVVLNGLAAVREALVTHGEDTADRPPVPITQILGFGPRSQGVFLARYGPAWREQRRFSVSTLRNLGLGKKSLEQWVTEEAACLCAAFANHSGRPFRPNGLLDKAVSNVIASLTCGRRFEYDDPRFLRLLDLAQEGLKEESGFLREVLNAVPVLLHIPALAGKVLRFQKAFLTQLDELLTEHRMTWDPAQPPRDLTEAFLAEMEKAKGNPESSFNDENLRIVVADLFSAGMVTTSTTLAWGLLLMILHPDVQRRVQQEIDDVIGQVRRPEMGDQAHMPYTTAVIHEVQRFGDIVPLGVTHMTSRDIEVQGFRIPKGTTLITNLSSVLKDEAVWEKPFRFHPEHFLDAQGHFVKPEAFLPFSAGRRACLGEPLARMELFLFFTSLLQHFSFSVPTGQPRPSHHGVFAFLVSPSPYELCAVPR
# Cytochrome P450 2C9, sequence (P11712 whole entry): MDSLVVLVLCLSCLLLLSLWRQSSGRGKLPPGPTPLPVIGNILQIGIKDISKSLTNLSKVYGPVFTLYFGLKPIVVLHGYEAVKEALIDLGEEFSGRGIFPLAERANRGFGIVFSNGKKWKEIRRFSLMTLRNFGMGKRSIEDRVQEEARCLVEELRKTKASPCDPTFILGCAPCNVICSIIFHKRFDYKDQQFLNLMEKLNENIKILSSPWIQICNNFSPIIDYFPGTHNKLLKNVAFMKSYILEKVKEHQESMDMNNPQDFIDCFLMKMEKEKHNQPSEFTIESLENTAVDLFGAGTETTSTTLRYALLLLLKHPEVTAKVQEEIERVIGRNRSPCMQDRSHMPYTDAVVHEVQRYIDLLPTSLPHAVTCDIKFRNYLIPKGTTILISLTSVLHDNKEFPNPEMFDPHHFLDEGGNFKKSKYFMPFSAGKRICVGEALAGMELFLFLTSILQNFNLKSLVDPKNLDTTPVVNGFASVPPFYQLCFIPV
structure (smiles),measurement,setting,value
O=C(NC1CC(F)(F)C1)c1nsc2cc(Nc3n[nH]c4cccnc34)ccc12,pEC50,[1],7.30
same,CLint scaled at 1 µM,[2],19 mL/min/kg
same,fraction unbound at 4 h,[3],0.024
same,fraction unbound at 4 h,[4],0.005
same,pIC50,Cytochrome P450 1A2,< 4.52
same,half-life,[5],7.42 h
same,Kp,[6],0.4
same,concentration,[7],1120 nM
same,concentration,[8],252 nM
same,concentration,[9],46 nM
same,pIC50,Cytochrome P450 2C9,< 4.52
same,pIC50,Cytochrome P450 2D6,< 4.52
same,Papp A→B,P-gp [10],2.9 ×10⁻⁶ cm/s
same,Papp B→A,P-gp [11],5.4 ×10⁻⁶ cm/s
same,Kp,[12],0.23
same,Activity,[13],inactive

# Source: ChEMBL document CHEMBL4308847, “Discovery, Structure-Activity Relationship, and Biological Characterization of a Novel Series of 6-((1 H-Pyrazolo[4,3- b]pyridin-3-yl)amino)-benzo[ d]isothiazole-3-carboxamides as Positive Allosteric Modulators of the Metabotropic Glutamate Receptor 4 (mGlu4)” (J Med Chem, 2018)
